Data set [1] concerns the target Melatonin receptor type 1A (Homo sapiens) (UniProt P48039). The experiment in a line: Inhibition of human MTNR1 receptor at 500 nM using TMB as substrate preincubated for 1 hr followed by substrate addition by ELISA relative to control. Put shortly: (§1)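 ELISA kit format: compounds incubated 1 h with MTNR1 receptor (5 ng/mL), melatonin as control. TMB substrate, stop solution, OD read at 450 nm; expressed as % inhibition.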

The test system of data set [2] is Plasmodium falciparum. The data set can be described thus: Antimalarial activity against trophozoite stage of Plasmodium falciparum 3D7 infected in human erythrocytes assessed as parasite survival level at 10 uM incubated for 48 hrs by Giemsa staining-based microscopic analysis (reference value: 43.65 +/- 5.16%). Format: functional. As to conditions: 3D7, 48 h.

Data set [3] has as its system Plasmodium falciparum. The experiment in a line: Antimalarial activity against ring stage of Plasmodium falciparum 3D7 infected in human erythrocytes assessed as parasite survival level at 10 uM measured immediately at 0 hrs by Giemsa staining-based microscopic analysis (reference value: 96.4 +/- 5.09%). Format: functional. As to conditions: 3D7, 0 h.
The test system of data set [4] is Plasmodium falciparum. The data set can be described thus: Antimalarial activity against chloroquine resistant Plasmodium falciparum RKL9 infected in human erythrocytes assessed as reduction in parasitemia incubated for 0 to 48 hrs by Giemsa staining-based microscopic analysis. Format: functional, organism-based. In outline: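 Sorbitol-synchronized ring-stage culture at 1% parasitemia, 5% hematocrit in human O+ erythrocytes (RPMI 1640, 0.5% albumax, hypoxanthine, gentamicin; 37 °C, 5% CO2/5% O2/90% N2). Compounds at […] for 48 h. Parasitemia counted on Giemsa-stained smears at 0 and 48 h. DMSO control. Mean of three independent experiments ±SD.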

Data set [5] has as its system Plasmodium falciparum. The data set can be described thus: Antimalarial activity against synchronized ring stage of Plasmodium falciparum 3D7 infected in human erythrocytes assessed as inhibition of parasite growth incubated for 48 hrs by Giemsa staining-based microscopic analysis. Format: functional, organism-based. As to conditions: 3D7, 48 h. Put shortly:
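Sorbitol-synchronized ring-stage 3D7 in human O+ erythrocytes was exposed to four concentrations (1, 5, 10 and 20) for 48 h. Parasitemia was counted on Giemsa smears and IC50 taken from the dose-response curve. Mean ± SD of three independent experiments.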

Data set [6] can be described thus: Stability of the compound in phosphate buffer at pH 7.4 assessed as compound remaining at 1 mg/ml incubated for 0 to 24 hrs by HPLC analysis relative to control. Format: physicochemical. In outline:
(§2)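 Compound stock in acetonitrile was added to 1.0 mL of fresh 0.01 N HCl (pH 2.0) or phosphate buffer (pH 7.4), held at 37 °C, and the amount remaining was measured by HPLC at intervals from 0 to 24 h.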

The test system of data set [7] is Plasmodium falciparum. The data set can be described thus: Antimalarial activity against schizont stage of Plasmodium falciparum 3D7 infected in human erythrocytes assessed as parasite survival level at 10 uM incubated for 48 hrs by Giemsa staining-based microscopic analysis (reference value: 5 +/- 7.07%). Format: functional. The note with it: 3D7, 48 h.
Data set [8] is described as follows: Stability of the compound in 0.01 N HCL at pH 2.0 assessed as compound remaining at 1 mg/ml incubated for 0 to 24 hrs by HPLC analysis relative to control. Format: physicochemical. In outline: as §2
The subject of data set [9] is Plasmodium falciparum. The data set can be described thus: Antimalarial activity against trophozoite stage of Plasmodium falciparum 3D7 infected in human erythrocytes assessed as parasite survival level at 10 uM measured immediately at 0 hrs by Giemsa staining-based microscopic analysis (reference value: 3.55 +/- 5.02%). The note with it: 3D7, 0 h. The format is functional.

The subject of data set [10] is Plasmodium falciparum. The experiment in a line: Antimalarial activity against synchronized ring stage of Plasmodium falciparum 3D7 infected in human erythrocytes assessed as inhibition of parasite growth at 10 uM incubated for 0 to 48 hrs by Giemsa staining-based microscopic analysis. The format is functional. In outline:
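3D7 was sorbitol-synchronized to ring stage at 1% parasitemia, cultured in human O+ erythrocytes (5% hematocrit, RPMI 1640/albumax, 37 °C, low-O2 gas), and exposed for 48 h, with DMSO as control. Giemsa smears at 0, 12, 24, 36 and 48 h gave parasitemia and stage morphology. Mean ± SD of three independent experiments.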

In data set [11] the target is Melatonin receptor type 1A (Homo sapiens) (UniProt P48039). The experiment in a line: Inhibition of human MTNR1 receptor at 1 uM using TMB as substrate preincubated for 1 hr followed by substrate addition by ELISA relative to control. In outline:
as §1

Data set [12] deals with Plasmodium falciparum. The data set can be described thus: Antimalarial activity against ring stage of Plasmodium falciparum 3D7 infected in human erythrocytes assessed as parasite survival level at 10 uM incubated for 48 hrs by Giemsa staining-based microscopic analysis (reference value: 51.3 +/- 1.83%). As to conditions: 3D7, 48 h. Format: functional.
In data set [13] the target is Melatonin receptor type 1A (Homo sapiens) (UniProt P48039). The data set can be described thus: Inhibition of human MTNR1 receptor at 5 uM using TMB as substrate preincubated for 1 hr followed by substrate addition by ELISA relative to control. Put shortly: as §1
Chain of Melatonin receptor type 1A (Homo sapiens) (P48039 whole entry): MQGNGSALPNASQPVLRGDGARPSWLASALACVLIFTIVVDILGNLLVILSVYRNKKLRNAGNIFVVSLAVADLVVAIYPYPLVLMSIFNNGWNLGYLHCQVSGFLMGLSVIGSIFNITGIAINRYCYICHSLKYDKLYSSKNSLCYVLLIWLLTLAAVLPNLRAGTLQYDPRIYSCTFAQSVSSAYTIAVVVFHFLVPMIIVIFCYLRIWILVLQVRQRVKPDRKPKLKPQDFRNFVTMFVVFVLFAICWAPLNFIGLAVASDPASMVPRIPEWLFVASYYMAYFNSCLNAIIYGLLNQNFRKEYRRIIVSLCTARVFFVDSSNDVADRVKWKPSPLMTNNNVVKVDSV
Data set [14] concerns Plasmodium falciparum. The data set can be described thus: Antimalarial activity against schizont stage of Plasmodium falciparum 3D7 infected in human erythrocytes assessed as parasite survival level at 10 uM measured immediately at 0 hrs by Giemsa staining-based microscopic analysis (reference value: 0%). Format: functional. As to conditions: 3D7, 0 h.
Data set [15] has as its target Melatonin receptor type 1A (Homo sapiens) (UniProt P48039). The data set can be described thus: Inhibition of human MTNR1 receptor at 500 nM to 5 uM using TMB as substrate preincubated for 1 hr followed by substrate addition by ELISA relative to control. In outline: as §1
(In general: ELISA stands for enzyme-linked immunosorbent assay.)

Active and inactive are the calls of the source. The rule behind the calls is not given here.

A word on the inhibition: it is the change of the read-out against control, counted positive when it falls. What is called IC50 is the concentration that inhibits the measured activity by half. Turning to `CC/N=C(/c1cc(C(F)(F)F)cc(C(F)(F)F)c1)c1[nH]c2ccc(OC)cc2c1CCNC(=O)OC`, the inhibition in data set [1] is 60%; with Plasmodium falciparum [4], “Dose dependent effect”; in data set [11], 80%; in [13] it was 70%. The survival at 10 µM in the data set on Plasmodium falciparum [2] was found to be 17.5%; with Plasmodium falciparum [3], 92.5%; with Plasmodium falciparum [7] it was 14%; in the data set on Plasmodium falciparum [9], 7%; in the data set with Plasmodium falciparum [12], 68.5%; in the data set with Plasmodium falciparum [14] it was 0.5%. Also, the IC50 in the data set with Plasmodium falciparum [5] turned out to be 2.73 µM. The remaining at 1 mg/ml in data set [6] (phosphate buffer, read-out: Stability) was determined as 60%. In [8] (buffer), the Stability result was “Unstable”. Besides, the “growth inhibition (GI)” value with Plasmodium falciparum [10] was “Active”.
As to `CC/N=C(/c1ccc(C)cc1)c1[nH]c2ccccc2c1CCNC(=O)OC`, the survival at 10 µM in the data set with Plasmodium falciparum [2] is 97.5%; in the data set with Plasmodium falciparum [3] it was 93%; with Plasmodium falciparum [7] it was 2.5%; with Plasmodium falciparum [9], 7%; in the data set on Plasmodium falciparum [12], 0%; with Plasmodium falciparum [14], 0%. The inhibition entry in the data set with Plasmodium falciparum [4] was “Dose dependent effect”. The half-inhibitory concentration (IC50) in the data set on Plasmodium falciparum [5] amounted to 4.28 µM. Also, the Stability entry in [6] (buffer) is recorded as “Unstable”. Besides, the inhibition result in data set [15] is “inactive”. For the same compound, in data set [8] (0.01 N HCl, read-out: Stability), the remaining at 1 mg/ml worked out at 20%. Further, the “growth inhibition (GI)” value in the data set on Plasmodium falciparum [10] was “Active”.

(Values after ChEMBL document CHEMBL4390651, “Indole based antimalarial compounds targeting the melatonin pathway: Their design, synthesis and biological evaluation” (Eur J Med Chem, 2019).)
